# Results reported in ChEMBL document CHEMBL1142490, “2-Phenyl-imidazo[1,2-a]pyridine compounds containing hydrophilic groups as potent and selective ligands for peripheral benzodiazepine receptors: synthesis, binding affinity and electrophysiological studies” (J Med Chem, 2008).
# Where “and” joins values, the source holds several entries; their conditions need not be identical. Equal entries are not always repeated. Calls of active or inactive are those of the source. No cut-off for these calls is given here.
# Molecular target: T1, GABA-A receptor; alpha-1/beta-2/gamma-2 (Homo sapiens) (UniProt P14867+P47870+P18507)
# Assay: Agonist activity at human recombinant GABAA alpha-1-beta-2-gamma-2L receptor expressed in Xenopus oocytes assessed as change in GABA-induced chloride current amplitude at 10 uM by voltage clamp technique
# Format: functional, cell-based
# Details: Oocyte
# How it was run: (§1)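 Xenopus oocytes (stage V–VI, defolliculated) are nuclear-injected with human α1, β2 and γ2L cDNAs (1:1:1) and recorded about 24 h later. Two-electrode voltage clamp at -70 mV, MBS perfusion, room temperature. […] Reported as percent change from control; 5–10 oocytes per concentration.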
row,SMILES,Activity [%]
1,CCCN(CCC)C(=O)Cc1c(-c2ccc(Cl)cc2)nc2c(NC(=O)CC(=O)O)cccn12,19.8
2,COc1ccc(-c2nc3c(Cl)cc(Cl)cn3c2CC(=O)N(C)c2ccccc2)cc1,-8
3,CCCN(CCC)C(=O)Cc1c(-c2ccc(OC(=O)CN)cc2)nc2c(Cl)cc(Cl)cn12,71
4,CCCN(CCC)C(=O)Cc1c(-c2ccc(OC)cc2)nc2c(Cl)cc(Cl)cn12,55.9
5,CCCN(CCC)C(=O)Cc1c(-c2ccc(Cl)c([N+](=O)[O-])c2)nc2c(Cl)cc(Cl)cn12,9.6
6,CCCCN(C)C(=O)Cc1c(-c2ccc(O)cc2)nc2c(Cl)cc(Cl)cn12,-23.6

# Molecular target: Translocator protein (Rattus norvegicus, UniProt P16257)
# Assay: Displacement of [3H]PK11195 from peripheral benzodiazepine receptor in Sprague-Dawley rat cerebral cortex membrane by liquid scintillation counting
# Format: tissue-based
# Details: not given
# How it was run: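 Rat cerebral cortex membranes are washed in PBS, pH 7.4. Incubation with [3H]-ligand (1 nM final), 0.15–0.20 mg protein, 90 min. Filtration on PEI-presoaked GF/B filters, then scintillation counting. Nonspecific binding defined with 10 µM unlabelled ligand. Ki from three experiments in duplicate.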
# Translocator protein, sequence (P16257 whole entry, looked up): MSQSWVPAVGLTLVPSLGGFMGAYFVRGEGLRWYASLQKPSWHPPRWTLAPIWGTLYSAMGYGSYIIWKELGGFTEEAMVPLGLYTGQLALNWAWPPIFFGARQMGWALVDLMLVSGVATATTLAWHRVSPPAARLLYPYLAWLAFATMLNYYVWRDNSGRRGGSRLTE
row,SMILES,Ki [nM]
1,CCCCN(C)C(=O)Cc1c(-c2ccc(Cl)c(N)c2)nc2c(Cl)cc(Cl)cn12,0.78
2,CCCN(CCC)C(=O)Cc1c(-c2ccc(N)cc2)nc2c(Cl)cc(Cl)cn12 [listing 1 of 3 here],2.22
3,CCCN(CCC)C(=O)Cc1c(-c2ccc(N)cc2)nc2c(Cl)cc(Cl)cn12 [listing 2 of 3 here],2.76
4,CCCN(CCC)C(=O)Cc1c(-c2ccc(Cl)c(N)c2)nc2c(Cl)cc(Cl)cn12 [listing 1 of 3 here],0.45
5,CCCN(CCC)C(=O)Cc1c(-c2ccc(Cl)c(N)c2)nc2c(Cl)cc(Cl)cn12 [listing 2 of 3 here],0.33
6,CCCN(CCC)C(=O)Cc1c(-c2ccc(Cl)cc2)nc2c(NC(=O)CCC(=O)OCC)cccn12,0.86
7,CCCN(CCC)C(=O)Cc1c(-c2ccc(Cl)cc2)nc2c(NC(=O)CN)cccn12,14.2
8,CCCN(CCC)C(=O)Cc1c(-c2ccc(Cl)cc2)nc2c(NC(=O)CC(=O)O)cccn12,193
9,COc1ccc(-c2nc3c(Cl)cc(Cl)cn3c2CC(=O)N(C)c2ccccc2)cc1,0.23
10,CCCN(CCC)C(=O)Cc1c(-c2ccc(OC(=O)CN)cc2)nc2c(Cl)cc(Cl)cn12,1.52
11,CCCN(CCC)C(=O)Cc1c(-c2ccc(OC)cc2)nc2c(Cl)cc(Cl)cn12,0.31
12,CCCN(CCC)C(=O)Cc1c(-c2ccc(Cl)c([N+](=O)[O-])c2)nc2c(Cl)cc(Cl)cn12,0.24
13,CCCCN(C)C(=O)Cc1c(-c2ccc(O)cc2)nc2c(Cl)cc(Cl)cn12,0.87

# Molecular target: not listed separately
# Assay: Displacement of [3H]flunitrazepam from central benzodiazepine receptor in Sprague-Dawley rat cerebral cortex membrane by liquid scintillation counting
# Format: tissue-based
# Details: not given
# How it was run: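 Rat cortical membranes in 50 mM Tris-HCl, pH 7.4, 0.4–0.5 mg protein. Incubated with [3H]flunitrazepam (0.5 nM final) for 60 min at 0 °C. Filtration, then scintillation counting. Nonspecific binding defined with 5 µM diazepam. Ki from three experiments in duplicate.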
row,SMILES,Ki [nM]
1,CCCCN(C)C(=O)Cc1c(-c2ccc(Cl)c(N)c2)nc2c(Cl)cc(Cl)cn12,535
2,CCCN(CCC)C(=O)Cc1c(-c2ccc(N)cc2)nc2c(Cl)cc(Cl)cn12 [listing 1 of 3 here],246
3,CCCN(CCC)C(=O)Cc1c(-c2ccc(N)cc2)nc2c(Cl)cc(Cl)cn12 [listing 2 of 3 here],1020
4,CCCN(CCC)C(=O)Cc1c(-c2ccc(Cl)c(N)c2)nc2c(Cl)cc(Cl)cn12 [listing 2 of 3 here],> 10
5,CCCN(CCC)C(=O)Cc1c(-c2ccc(Cl)cc2)nc2c(NC(=O)CCC(=O)OCC)cccn12,> 10
6,CCCN(CCC)C(=O)Cc1c(-c2ccc(Cl)cc2)nc2c(NC(=O)CN)cccn12,> 10
7,CCCN(CCC)C(=O)Cc1c(-c2ccc(Cl)cc2)nc2c(NC(=O)CC(=O)O)cccn12,> 10
8,COc1ccc(-c2nc3c(Cl)cc(Cl)cn3c2CC(=O)N(C)c2ccccc2)cc1,1000
9,CCCN(CCC)C(=O)Cc1c(-c2ccc(OC(=O)CN)cc2)nc2c(Cl)cc(Cl)cn12,> 10
10,CCCN(CCC)C(=O)Cc1c(-c2ccc(OC)cc2)nc2c(Cl)cc(Cl)cn12,> 10
11,CCCN(CCC)C(=O)Cc1c(-c2ccc(Cl)c([N+](=O)[O-])c2)nc2c(Cl)cc(Cl)cn12,> 10
12,CCCCN(C)C(=O)Cc1c(-c2ccc(O)cc2)nc2c(Cl)cc(Cl)cn12,2930

# Molecular target: T1, GABA-A receptor; alpha-1/beta-2/gamma-2 (Homo sapiens)
# Assay: Agonist activity at human recombinant GABAA alpha-1-beta-2-gamma-2L receptor expressed in Xenopus oocytes assessed as change in GABA-induced chloride current amplitude at 1 uM by voltage clamp technique
# Format: functional, cell-based
# Details: Oocyte
# How it was run: as §1
row,SMILES,Activity
1,CCCN(CCC)C(=O)Cc1c(-c2ccc(Cl)c(N)c2)nc2c(Cl)cc(Cl)cn12 [listing 3 of 3 here],-6.2% and -2.9%
2,CCCN(CCC)C(=O)Cc1c(-c2ccc(N)cc2)nc2c(Cl)cc(Cl)cn12 [listing 3 of 3 here],8.1% and 29.9%
3,CCCN(CCC)C(=O)Cc1c(-c2ccc(Cl)cc2)nc2c(NC(=O)CC(=O)O)cccn12,9.6%
4,COc1ccc(-c2nc3c(Cl)cc(Cl)cn3c2CC(=O)N(C)c2ccccc2)cc1,-8.1%
5,CCCN(CCC)C(=O)Cc1c(-c2ccc(OC(=O)CN)cc2)nc2c(Cl)cc(Cl)cn12,26.6%
6,CCCN(CCC)C(=O)Cc1c(-c2ccc(OC)cc2)nc2c(Cl)cc(Cl)cn12,8.8%
7,CCCN(CCC)C(=O)Cc1c(-c2ccc(Cl)c([N+](=O)[O-])c2)nc2c(Cl)cc(Cl)cn12,14.9%
8,CCCCN(C)C(=O)Cc1c(-c2ccc(O)cc2)nc2c(Cl)cc(Cl)cn12,7.9%

# Species on record: Rattus norvegicus
# Assay: Agonist activity at GABAA alpha-1-beta-2-gamma-2L receptor in Sprague-Dawley rat hippocampal CA1 pyramidal neurons assessed as increase in miniature inhibitory postsynaptic current decay time at 30 uM after 30 mins by whole-cell patch clamp technique
# Format: functional, tissue-based
# Details: Hippocampus
# How it was run: (§2)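 Coronal hippocampal slices (300 µm) from male Sprague-Dawley rats anesthetized with ketamine (250 mg/kg i.p.) are recovered in ACSF, 40 min at 34 °C, then 30 min at room temperature. Whole-cell recordings of mIPSCs from CA1 pyramidal neurons at -65 mV, CsCl-based internal with QX-314. Compound bath-perfused at 30 µM for 30 min. Readout is mIPSC amplitude or decay time versus the pre-drug control.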
row,SMILES,Activity
1,CCCN(CCC)C(=O)Cc1c(-c2ccc(Cl)c([N+](=O)[O-])c2)nc2c(Cl)cc(Cl)cn12,Active

# Species on record: Rattus norvegicus
# Assay: Agonist activity at GABAA alpha-1-beta-2-gamma-2L receptor in Sprague-Dawley rat hippocampal CA1 pyramidal neurons assessed as increase in miniature inhibitory postsynaptic current amplitude at 30 uM after 30 mins by whole-cell patch clamp technique
# Format: functional, tissue-based
# Details: Hippocampus
# How it was run: as §2
row,SMILES,Activity
1,CCCN(CCC)C(=O)Cc1c(-c2ccc(Cl)c([N+](=O)[O-])c2)nc2c(Cl)cc(Cl)cn12,Active

# Species on record: Rattus norvegicus
# Assay: Agonist activity at GABAA alpha-1-beta-2-gamma-2L receptor in Sprague-Dawley rat hippocampal CA1 pyramidal neurons assessed as inhibition of miniature inhibitory postsynaptic current decay time at 30 uM after 30 mins in presence of 1 uM finasteride by whole-cell patch clamp technique
# Format: functional, tissue-based
# Details: Hippocampus
# How it was run: (§3)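 Rat hippocampal slices, whole-cell mIPSC recording from CA1 pyramidal neurons at -65 mV. Compound (30 µM) co-applied with finasteride (1 µM) for 30 min. Change in mIPSC amplitude or decay averaged over a 3 min period and given as mean percent change, n = 6.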
row,SMILES,Activity
1,CCCN(CCC)C(=O)Cc1c(-c2ccc(Cl)c([N+](=O)[O-])c2)nc2c(Cl)cc(Cl)cn12,inactive

# Species on record: Rattus norvegicus
# Assay: Selectivity ratio of Ki for central benzodiazepine receptor to Ki for peripheral benzodiazepine receptor in Sprague-Dawley rat cerebral cortex membrane
# Format: tissue-based
# Details: not given
row,SMILES,Ratio Ki
1,CCCCN(C)C(=O)Cc1c(-c2ccc(Cl)c(N)c2)nc2c(Cl)cc(Cl)cn12,686

# Molecular target: T1, GABA-A receptor; alpha-1/beta-2/gamma-2 (Homo sapiens)
# Assay: Agonist activity at human recombinant GABAA alpha-1-beta-2-gamma-2L receptor expressed in Xenopus oocytes assessed as inhibition of GABA-induced chloride current amplitude at 10 uM in presence of 10 uM flumazenil by voltage clamp technique
# Format: functional, cell-based
# Details: Oocyte
# How it was run: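 Two-electrode voltage clamp (-70 mV) of oocytes expressing human α1β2γ2L GABAA receptors. Percent change of GABA response by compound at 10 µM measured with and without flumazenil at 10 µM. Mean of four oocytes ± SEM.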
row,SMILES,Activity
1,CCCN(CCC)C(=O)Cc1c(-c2ccc(OC)cc2)nc2c(Cl)cc(Cl)cn12,inactive

# Species on record: Rattus norvegicus
# Assay: Agonist activity at GABAA alpha-1-beta-2-gamma-2L receptor in Sprague-Dawley rat hippocampal CA1 pyramidal neurons assessed as inhibition of miniature inhibitory postsynaptic current amplitude at 30 uM after 30 mins in presence of 1 uM finasteride by whole-cell patch clamp technique
# Format: functional, tissue-based
# Details: Hippocampus
# How it was run: as §3
row,SMILES,Activity
1,CCCN(CCC)C(=O)Cc1c(-c2ccc(Cl)c([N+](=O)[O-])c2)nc2c(Cl)cc(Cl)cn12,inactive
